Compound activity: PubChem, Broad Institute
SR-BI uptake up – activators of SR-BI mediated HDL lipid uptake; 320,000 compounds, 0.096% hits; AID 504775; activation, % at 12.5 µM; CHO ldlA[mSR-BI] cells, DiI-HDL uptake fluorescence, 3 h; 100 = double the neutral-control signal;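 active means mean replicate activation of at least 60% and every replicate at or above 60%; inconclusive means mean or all-replicate condition met, but not both; inactive means mean below 60% and not all replicates reaching 60%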
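Material: SR-BI-overexpressing, LDLR-lacking CHO cells | Dosing: Single compound concentration, delivered by pin transfer | Probe or stimulus: Labelled HDL, 10 µg/mL | Signal: Bottom-read cell fluorescence after medium removal, ex 550/em 595 nm | Schedule: 3 h, 37 °C | Evaluation: HDL uptake via cellular fluorescence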
CAL PDZ FP-1 – inhibitors of human CAL PDZ peptide binding. AID 504414. purified CAL PDZ, TMR-peptide fluorescence polarization, 1 h. Q9HD26. inhibition, % at 20 µM. 330,000 compounds, 0.02% hits;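 active means highest replicate inhibition of at least 40%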
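Material – purified CerCALP PDZ construct · Detection – FP readout, S and P plane fluorescence · Measure – percent inhibition from loss of millipolarization · Controls – unlabelled peptide for full inhibition, DMSO wells as neutral · Probe or stimulus – TMR-labelled reporter peptide T*-PRC34 bound in PDZ groove · Times – 1 h at RT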
dFosB act – activators of mouse delta FosB homodimer; 340,000 compounds, 0.99% hits; activation, % at 25 µM; purified delta FosB, TAMRA-CDK5 oligo fluorescence polarization; percent of positive-control signal above neutral wells; P13346; AID 493131;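 active means mean activation above about 17%, with every replicate also reaching it, limit read from the data, passing the limit was not always enough; inconclusive means only one of the two conditions met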
CAL PDZ FP-2 – inhibitors of human CAL PDZ peptide binding. 300,000 compounds, 0.92% hits. purified CAL PDZ, TMR-peptide fluorescence polarization, 1 h. inhibition, % at 24.9 µM. AID 602252. Q9HD26;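 active means mean inhibition of at least 30% with at least half of replicates also reaching 30%; inconclusive means no clear call, values can overlap the other calls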
SR-BI HDL uptake – mouse SR-BI HDL lipid transfer inhibition. ldlA[mSR-BI] CHO cells, DiI-HDL uptake fluorescence, 3 h. inhibition, % at 12.5 µM. 320,000 compounds, 0.96% hits. AID 488896;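 active means mean replicate inhibition of at least 70% and a set share of replicates each scoring 70 or more; inconclusive means meets just one of the two criteria; inactive means fails both criteria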
Target sequence (Q61009 whole entry, looked up): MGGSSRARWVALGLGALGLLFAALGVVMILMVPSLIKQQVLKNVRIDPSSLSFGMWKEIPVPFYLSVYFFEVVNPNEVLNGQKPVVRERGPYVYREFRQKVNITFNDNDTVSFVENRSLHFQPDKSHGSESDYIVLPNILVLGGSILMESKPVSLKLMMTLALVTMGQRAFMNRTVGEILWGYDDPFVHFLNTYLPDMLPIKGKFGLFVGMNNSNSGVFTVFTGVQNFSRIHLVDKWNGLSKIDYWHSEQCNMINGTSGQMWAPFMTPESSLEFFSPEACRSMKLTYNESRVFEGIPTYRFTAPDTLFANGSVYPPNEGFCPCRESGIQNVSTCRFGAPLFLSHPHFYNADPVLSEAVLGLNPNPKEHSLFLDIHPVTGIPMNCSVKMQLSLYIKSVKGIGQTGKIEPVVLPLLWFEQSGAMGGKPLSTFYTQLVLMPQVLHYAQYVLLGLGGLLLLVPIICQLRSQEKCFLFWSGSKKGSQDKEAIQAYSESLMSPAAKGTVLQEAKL
Of the large screens only hits and unclear results are named; the others gave an inactive call. Rows were chosen to be rich in hits. Some 2.8% of all compounds tested hit in one or more screens of this group.

COc1cc(C(=O)Nc2ccc(N3CCOCC3)cc2)ccc1OCc1c(C)noc1C	none
COc1ccc(CCNC(=O)Cn2nnc(-c3ccc(OC)c(OC)c3)n2)cc1OC	none
O=C(c1cc(-c2ccncc2)nc2c(Cl)cccc12)N1CCN(c2ccccc2F)CC1	SR-BI HDL uptake 72.8
O=C(/C=C/c1cc([N+](=O)[O-])ccc1OC(F)F)Nc1cccc(OC(F)F)c1	SR-BI HDL uptake 75.0
CCCCCN(C(=O)CCC(=O)OCc1cccc(C)c1)c1c(N)n(CCCC)c(=O)[nH]c1=O	none
Nc1ncnc2c1ncn2[C@@H]1O[C@H](CNCC#Cc2ccccc2)[C@@H](O)[C@H]1O	none
CCn1ncc(Br)c1C(=O)Nc1cc(C)on1	CAL PDZ FP-2 41
CCc1ccc2nc(N(CCN(C)C)C(=O)/C=C/c3cccs3)sc2c1	none
COc1ccc(C(=O)COC(=O)CNC(=O)c2ccc(OC)cc2)cc1	none (no result: CAL PDZ FP-2)
O=C(/C=C/NNC(=O)c1ccccc1O)c1ccccc1	SR-BI HDL uptake 114
O=C(NC1CCCCC1)C1CC(=O)N(c2ccccc2)C1 (stereo not drawn)	none (no result: SR-BI uptake up, CAL PDZ FP-2, SR-BI HDL uptake)
O=C(c1ccc(-c2ccc([N+](=O)[O-])cc2)o1)N1CCN(S(=O)(=O)c2cccs2)CC1	none
CNC[C@H](Cc1ccccc1)NC[C@@H](Cc1cccc2ccccc12)NCCc1ccc(C)cc1	dFosB act 30
C=CCOc1ccc(Oc2cc(C)nc(SC)n2)nn1	CAL PDZ FP-2 43 (no result: CAL PDZ FP-1)
CSc1ccc(CN(C)CC(=O)NCCc2ccccc2)cc1	none
COc1ccc(NC(=O)N2CCN(S(C)(=O)=O)CC2)c(OC)c1	CAL PDZ FP-2 38.1
O=C(c1ccc(Cl)cc1)c1cnc(-c2ccccc2)s1	none
Oc1ccc(Br)cc1-c1cc(-c2ccccc2)n[nH]1	none
COc1ccc(-c2csc(N3C(=O)CNC3=S)n2)cc1	CAL PDZ FP-2 66.6
Cc1ccccc1C(=O)O[C@H]1[C@H](Cc2ccccc2)NS(=O)(=O)[C@H]2CC3C=C[C@]12O3	none
O=C(O)C1=CC[C@@H](c2ccc(Cl)cc2)N(S(=O)(=O)c2ccc(Cl)cc2)[C@H]1c1cccc(Cl)c1	none
Cc1ccc2nc(NNC(=O)c3ccc(S(=O)(=O)N4CCc5ccccc5C4)cc3)sc2c1	SR-BI HDL uptake 119.3 (no result: CAL PDZ FP-2)
Cc1ccccc1SCC(=O)NNC(=O)c1ccccc1O	SR-BI HDL uptake 78.9
O=C(CNC1CCCCC1)Nc1ccc([N+](=O)[O-])cc1C(=O)Nc1ccccc1F	CAL PDZ FP-2 63
COCCOc1cc2ncnc(N3CCC(C(=O)O)CC3)c2cc1OCCOC	CAL PDZ FP-2 164.2
CCOc1ccccc1NC(=O)Cn1nnc(C(=O)NCCc2ccc(OCC)c(OCC)c2)c1N	SR-BI HDL uptake 85
Cc1[nH]c2ccccc2c1/C=N/Nc1ccc([N+](=O)[O-])cc1	dFosB act inconclusive, SR-BI HDL uptake 128
O=C(Nc1ccc(Cl)cc1)N1CCc2ccccc2C1	CAL PDZ FP-2 43
CC[n+]1c(/C=C/C=C/N(C(C)=O)c2ccccc2)sc2ccccc21	dFosB act 43
O=C(Oc1ccccc1)N1CCOCC1	CAL PDZ FP-2 74.0
CC(=O)Nc1cc2c(cc1NC(=O)Cn1nc(-c3ccc4c(c3)OCCO4)ccc1=O)OCCO2	none (no result: CAL PDZ FP-2)
CCOc1cc(NC(=S)NCC2CCCO2)c(OCC)cc1NC(=O)c1cccc(F)c1 (stereo not drawn)	none
O=C1NC2=C(C(=O)CCC2)C(c2ccc(OC(F)F)cc2)N1 (stereo not drawn)	none (no result: SR-BI uptake up, SR-BI HDL uptake)
Cc1cc(NC(=O)c2ccc(C#N)cc2)n(-c2ccccn2)n1	CAL PDZ FP-2 78
CSc1nc(C)cc(Oc2ccc(OCC(N)=O)nn2)n1	none
Cc1ccccc1C(=O)NNC(=O)C12CC3CC(CC(C3)C1)C2	none
CC1CCN(c2ncnc3ccccc23)CC1	none
COc1cccc(Cn2nnc(C(=O)Nc3ccc(C)cc3)c2N)c1	dFosB act 16
Cc1ccc2c(c1)c1c3n2CC(=C2C(=O)OC(C)(C)OC2=O)NC3CCC1 (stereo not drawn)	SR-BI HDL uptake 78.2
O=C(Cn1nnc(-c2cccs2)n1)N1CCOCC1	SR-BI uptake up 68.4
CCOCCCNC(=O)CN1C(=O)c2ccccc2Sc2ncccc21	none
O=C(Nc1ccc(-c2csc(Nc3ccccc3)n2)cc1)c1ccccc1	SR-BI HDL uptake 86
COc1ccc(/C=N\NC(=O)c2cc(O)c(O)c(O)c2)cc1COc1ccc(C(=O)OCC(C)C)cc1	SR-BI HDL uptake 78.9
Cc1cccc(C(=O)Oc2ccc(/C=N/NC(=O)c3ccccc3O)cc2)c1	none
COc1cc2ccccc2cc1C(=O)Nc1ccccc1N1CCN(S(C)(=O)=O)CC1	SR-BI HDL uptake 89 (no result: CAL PDZ FP-1)
Cc1cc2c3c([nH]c2cc1S(=O)(=O)NCc1ccc(CN2CCCCCC2)o1)CCCC3=O	none
CCOc1ccc(C(=O)NCC(=O)Nc2ccc(N3CCOCC3)cc2)cc1OCC	none
CCCCOc1ccc(CNC(=S)N/N=C/c2ccc(OC)c(OC)c2)cc1	none (no result: CAL PDZ FP-2)
CC(C)CNC(=O)CC1Nc2ccccc2NC1=O (stereo not drawn)	CAL PDZ FP-2 95.4 (no result: CAL PDZ FP-1)
Cn1c(Oc2ccccc2NCc2cccc(Br)c2)cc(=O)n(C)c1=O	CAL PDZ FP-2 79
CCOC(=O)c1csc(NC(=O)c2cc(OC)c(OC)c(OC)c2)n1	SR-BI HDL uptake 77.2
CCn1c(C)cc(O)c(C(=O)Nc2cccc(Cl)c2)c1=O	none (no result: SR-BI uptake up)
O=C(O)/C=C/C(=O)Nc1ccc2c(c1)C(=O)c1ccccc1C2=O	CAL PDZ FP-2 98
CCN(CC)S(=O)(=O)c1ccc(N2CCc3cc(OC)c(OC)cc3C2)nc1	CAL PDZ FP-2 50.5
CC(C)(CN1CCCC1)NS(=O)(=O)c1ccccc1	none
COCc1cc(N2CCN(c3ccccc3F)CC2)nc(-c2ccccc2)n1	SR-BI HDL uptake 80
O=C(/C=C/c1ccccc1Cl)N(Cc1ccc(Cl)cc1)C1CCS(=O)(=O)C1 (stereo not drawn)	CAL PDZ FP-2 70.9
Cc1cc(C)nc(CCNC(=O)CC2C(=O)NCCN2Cc2ccc(F)cc2Cl)n1 (stereo not drawn)	CAL PDZ FP-2 60
O=C(OCC(=O)N1CCc2ccccc2C1)c1cccnc1Cl	CAL PDZ FP-2 71.2
COc1ccc(N2CCN(C(=O)c3ccc(CS(=O)(=O)c4ccc(Br)cc4)o3)CC2)cc1	none
COc1ccccc1C(=O)NCCC(=O)NCC1CCCCC1	CAL PDZ FP-2 79.4
Cc1c(NC(=O)Nc2ccc(Cl)c(Cl)c2)sc(=S)n1C	SR-BI HDL uptake 90.0
